According to ChEMBL document CHEMBL3244396, “Synthesis and antileukemic activity of 5-substituted 2,3-dihydro-6,7-bis(hydroxymethyl)-1H-pyrrolizine diesters” (J Med Chem, 1977):
Converted amounts (≈) assume the structure as drawn.

What was measured:
P388 [1] = test: Antitumor activity against mouse P388 cells allografted in female CDF1 mouse assessed as change in body weight at 50 mg/kg, ip administered daily for 9 days as Klucel suspension starting 24 hrs after tumor inoculation; type: functional; conditions: route intraperitoneal
In short: (§1)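 Ascitic fluid carrying P388 cells was inoculated ip. Compound was given ip in nine daily doses, starting 24 h after inoculation, in Klucel (hydroxypropylcellulose) suspension or in saline with Tween-80. Body-weight difference (treated minus control) was recorded on day 5. Survival was scored as %T/C of median survival time, and 30-day survival counted as cure.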

P388 [2] = test: Antitumor activity against mouse P388 cells allografted in female CDF1 mouse assessed as disease cures by measuring 30-days host survival at 100 mg/kg, ip administered daily for 9 days as Klucel suspension starting 24 hrs after tumor inoculation relative to control; type: functional; conditions: route intraperitoneal
In short: (§2)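 P388 leukemia given as an ascitic fluid cell inoculum, ip, to mice of the strain and sex in each line. Nine daily ip doses were given in a Klucel (hydroxypropylcellulose) suspension, starting 24 h after inoculation. Read-out is median survival time as %T/C, with >125 taken as significant; a "cure" means 30-day survival.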

Mus musculus [3] = test: Toxicity in female BDF1 mouse allografted with mouse L1210 cells assessed as animal survival at 200 mg/kg, ip administered daily for 9 days as Klucel suspension starting 24 hrs after tumor inoculation measured on fifth day; type: organism-based; design: dose 200 mg/kg, route intraperitoneal; conditions: in vivo
In short: (§3)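 L1210 leukemia passaged as ascitic fluid and inoculated ip. Test agent given ip as a Klucel (hydroxypropylcellulose) suspension, nine daily doses starting 24 h after tumor inoculation. Acute toxicity read as toxicity-day survivors per group (out of 6), recorded on day 5. Animal weight difference T − C was also recorded. Follows NCI screening protocols.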

L1210 [4] = test: Antileukemic activity against mouse L1210 cells allografted in female BDF1 mouse assessed as change in body weight at 100 mg/kg, ip administered daily for 9 days as Klucel suspension starting 24 hrs after tumor inoculation; type: functional; conditions: route intraperitoneal
In short: (§4)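 Ascitic fluid carrying L1210 cells was inoculated ip. Compound was given ip as a Klucel (hydroxypropylcellulose) suspension in nine daily doses, starting 24 h after inoculation. Body-weight difference (treated minus control) was recorded on day 5. Survival was scored as %T/C of mean survival time.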

Mus musculus [5] = test: Toxicity in female CDF1 mouse allografted with mouse P388 cells assessed as animal survival at 50 mg/kg, ip administered daily for 9 days as Klucel suspension starting 24 hrs after tumor inoculation; type: organism-based; design: dose 50 mg/kg, route intraperitoneal; conditions: in vivo
In short: (§5)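 P-388 leukemia ascitic fluid inoculated ip. Compound given ip as a suspension in Klucel (hydroxypropylcellulose), once daily for nine doses beginning 24 h post-inoculation. Acute toxicity assessed as toxicity-day survivors per group. Survival was followed up to 30 days, with 30-day survival counted as "cure". Follows NCI screening protocols.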

L1210 [6] = test: Antileukemic activity against mouse L1210 cells allografted in female BDF1 mouse assessed as host mean survival time at 50 mg/kg, ip administered daily for 9 days as Klucel suspension starting 24 hrs after tumor inoculation relative to control; type: functional; conditions: route intraperitoneal
In short: (§6)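 L1210 leukemia given as an ascitic fluid cell inoculum, ip, to mice of the strain and sex in each line. Test material was given ip for nine daily doses starting 24 h after inoculation, in a Klucel (hydroxypropylcellulose) suspension. Read-out is mean survival time as %T/C versus controls, with >125 taken as significant.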

Mus musculus [7] = test: Toxicity in female CDF1 mouse allografted with mouse P388 cells assessed as animal survival at 100 mg/kg, ip administered daily for 9 days as Klucel suspension starting 24 hrs after tumor inoculation; type: organism-based; design: dose 100 mg/kg, route intraperitoneal; conditions: in vivo; in short: as §5
P388 [8] = test: Antitumor activity against mouse P388 cells allografted in female CDF1 mouse assessed as disease cures by measuring 30-days host survival at 200 mg/kg, ip administered daily for 9 days as Klucel suspension starting 24 hrs after tumor inoculation relative to control; type: functional; conditions: route intraperitoneal; in short: as §2
P388 [9] = test: Antitumor activity against mouse P388 cells allografted in female CDF1 mouse assessed as change in body weight at 100 mg/kg, ip administered daily for 9 days as Klucel suspension starting 24 hrs after tumor inoculation; type: functional; conditions: route intraperitoneal; in short: as §1
[10] = Cytotoxicity against human 9KB cells treated as ethanol solution; type: functional; conditions: read-out: ED50 (the source's name)
In short: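 Compound applied as an ethanol solution; activity read out as ED50 under the general screening protocol.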

L1210 [11] = test: Antileukemic activity against mouse L1210 cells allografted in female BDF1 mouse assessed as change in body weight at 50 mg/kg, ip administered daily for 9 days as Klucel suspension starting 24 hrs after tumor inoculation; type: functional; conditions: route intraperitoneal; in short: as §4
Mus musculus [12] = test: Toxicity in female BDF1 mouse allografted with mouse L1210 cells assessed as animal survival at 50 mg/kg, ip administered daily for 9 days as Klucel suspension starting 24 hrs after tumor inoculation measured on fifth day; type: organism-based; design: dose 50 mg/kg, route intraperitoneal; conditions: in vivo; in short: as §3
L1210 [13] = test: Antileukemic activity against mouse L1210 cells allografted in female BDF1 mouse assessed as host mean survival time at 200 mg/kg, ip administered daily for 9 days as Klucel suspension starting 24 hrs after tumor inoculation relative to control; type: functional; conditions: route intraperitoneal; in short: as §6
Mus musculus [14] = test: Toxicity in female CDF1 mouse allografted with mouse P388 cells assessed as animal survival at 200 mg/kg, ip administered daily for 9 days as Klucel suspension starting 24 hrs after tumor inoculation; type: organism-based; design: dose 200 mg/kg, route intraperitoneal; conditions: in vivo; in short: as §5
P388 [15] = test: Antitumor activity against mouse P388 cells allografted in female CDF1 mouse assessed as change in body weight at 200 mg/kg, ip administered daily for 9 days as Klucel suspension starting 24 hrs after tumor inoculation; type: functional; conditions: route intraperitoneal; in short: as §1
L1210 [16] = test: Antileukemic activity against mouse L1210 cells allografted in female BDF1 mouse assessed as change in body weight at 200 mg/kg, ip administered daily for 9 days as Klucel suspension starting 24 hrs after tumor inoculation; type: functional; conditions: route intraperitoneal; in short: as §4
L1210 [17] = test: Antileukemic activity against mouse L1210 cells allografted in female BDF1 mouse assessed as host mean survival time at 100 mg/kg, ip administered daily for 9 days as Klucel suspension starting 24 hrs after tumor inoculation relative to control; type: functional; conditions: route intraperitoneal; in short: as §6
Mus musculus [18] = test: Toxicity in female BDF1 mouse allografted with mouse L1210 cells assessed as animal survival at 100 mg/kg, ip administered daily for 9 days as Klucel suspension starting 24 hrs after tumor inoculation measured on fifth day; type: organism-based; design: dose 100 mg/kg, route intraperitoneal; conditions: in vivo
In short: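 Female BDF1 mice bearing ip ascitic L1210 inoculum got nine daily ip doses in a Klucel suspension, starting 24 h after tumor inoculation. Toxicity was scored as toxicity-day survivors out of the group, recorded on the fifth day. Animal weight difference (T − C) was also tabulated.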

P388 [19] = test: Antitumor activity against mouse P388 cells allografted in female CDF1 mouse assessed as disease cures by measuring 30-days host survival at 50 mg/kg, ip administered daily for 9 days as Klucel suspension starting 24 hrs after tumor inoculation relative to control; type: functional; conditions: route intraperitoneal; in short: as §2
P388 [20] = test: Antitumor activity against mouse P388 cells allografted in female BDF1 mouse assessed as disease cures by measuring 30-days host survival at 12.5 mg/kg, ip administered daily for 9 days as Klucel suspension starting 24 hrs after tumor inoculation relative to control; type: functional; conditions: route intraperitoneal; in short: as §2
Mus musculus [21] = test: Toxicity in female BDF1 mouse allografted with mouse P388 cells assessed as animal survival at 12.5 mg/kg, ip administered daily for 9 days as Klucel suspension starting 24 hrs after tumor inoculation; type: organism-based; design: dose 12.5 mg/kg, route intraperitoneal; conditions: in vivo; in short: as §5
Mus musculus [22] = test: Toxicity in female BDF1 mouse allografted with mouse P388 cells assessed as animal survival at 25 mg/kg, ip administered daily for 9 days as Klucel suspension starting 24 hrs after tumor inoculation; type: organism-based; design: dose 25 mg/kg, route intraperitoneal; conditions: in vivo; in short: as §5
P388 [23] = test: Antitumor activity against mouse P388 cells allografted in female BDF1 mouse assessed as change in body weight at 25 mg/kg, ip administered daily for 9 days as Klucel suspension starting 24 hrs after tumor inoculation; type: functional; conditions: route intraperitoneal; in short: as §1
P388 [24] = test: Antitumor activity against mouse P388 cells allografted in female BDF1 mouse assessed as change in body weight at 12.5 mg/kg, ip administered daily for 9 days as Klucel suspension starting 24 hrs after tumor inoculation; type: functional; conditions: route intraperitoneal; in short: as §1
P388 [25] = test: Antitumor activity against mouse P388 cells allografted in female BDF1 mouse assessed as disease cures by measuring 30-days host survival at 25 mg/kg, ip administered daily for 9 days as Klucel suspension starting 24 hrs after tumor inoculation relative to control; type: functional; conditions: route intraperitoneal; in short: as §2

Row | Structure (SMILES) | Activity (P388 [1]) | T/C (P388 [2]) | Activity (Mus musculus [3]) | Activity (L1210 [4]) | Activity (Mus musculus [5]) | T/C (L1210 [6]) | Activity (Mus musculus [7]) | T/C (P388 [8]) | Activity (P388 [9]) | EC50 [10] | Activity (L1210 [11]) | Activity (Mus musculus [12]) | T/C (L1210 [13]) | Activity (Mus musculus [14]) | Activity (P388 [15]) | Activity (L1210 [16]) | T/C (L1210 [17]) | Activity (Mus musculus [18]) | T/C (P388 [19]) | other results
1 | CC(=O)OCc1c(COC(C)=O)c(C(F)(F)F)n2c1CCC2 | 2.1 g | 93% | Non-toxic | -0.6 g | Non-toxic | 107% | Non-toxic | 104% | 1.8 g | 2.4 µg/mL (≈ 7.52 µM) | -1 g | Non-toxic | 98% | Non-toxic | 1.1 g | -0.8 g | 100% | Non-toxic | 90% | –
2 | CNC(=O)OCc1c(COC(=O)NC)c(C(F)(F)F)n2c1CCC2 | 1.4 g | 116% | Non-toxic | -0.8 g | Non-toxic | 104% | Non-toxic | 82% | -0.4 g | 2.5 µg/mL (≈ 7.16 µM) | -0.1 g | Non-toxic | 98% | – | -1.5 g | -0.2 g | 100% | Non-toxic | 117% | –
3 | CC(=O)OCc1c(COC(C)=O)c(-c2ccc(Cl)c(Cl)c2)n2c1CCC2 | -0.7 g | 122% | Non-toxic | -2.2 g | Non-toxic | 100% | Non-toxic | 127% | -1 g | > 100 µg/mL | -1.1 g | Non-toxic | 100% | Non-toxic | -3 g | -3.3 g | 104% | Non-toxic | 141% | T/C (P388 [20]): 114%; Activity (Mus musculus [21]): Non-toxic; Activity (Mus musculus [22]): Non-toxic; Activity (P388 [23]): 1.2 g; Activity (P388 [24]): 1.2 g; T/C (P388 [25]): 125%
